Screening data: PubChem BioAssay, The Scripps Research Institute Molecular Screening Center
This is a sample that favours compounds with a hit; in the whole collection about 2% have one here.
TDP2 absorb: human TDP2 enzyme inhibitors, primary screen, biochemical, epi absorbance, recombinant enzyme; hit rate 0.34% among 370,000; inhibition, % at 12.8 µM; Tyrosyl-DNA phosphodiesterase 2 (Homo sapiens), O95551; T5PNP hydrolysis, p-nitrophenol absorbance 415 nm;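 active means inhibition above the mean of all tested compounds plus 3 SD, set per campaign, cut at about 25% in these data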;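 further: 0% = DMSO with enzyme and 100% = buffer with substrate but no TDP2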
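test system = human TDP2 enzyme | input = TDP2 enzyme at 120 nM final | medium = 50 mM Tris-HCl pH 7.5 with Mg2+, KCl, DTT, BSA | also added = T5PNP substrate, 5 mM | times = 2 h at 37 °C | technique = epi absorbance | benchmarks = high control without enzyme, low control DMSO plus TDP2 | replication = each compound tested once, singlicate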
PAD4 FP inh: human PAD4 inhibitors, primary screen, biochemical, fluorescence polarization, 1536-well format; Protein-arginine deiminase type-4 (Homo sapiens), Q9UM07; recombinant PAD4, RCA probe fluorescence polarization; hit rate 0.41% among 330,000; inhibition, % at 6.36 µM;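 active means percent inhibition above a cutoff equal to the mean of all tested compounds plus 3 SD, cut at about 15% in these data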;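 further: 0% = PAD4 with RCA probe and DMSO and 100% = probe without PAD4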
Target sequence (Q9UM07 whole entry, looked up): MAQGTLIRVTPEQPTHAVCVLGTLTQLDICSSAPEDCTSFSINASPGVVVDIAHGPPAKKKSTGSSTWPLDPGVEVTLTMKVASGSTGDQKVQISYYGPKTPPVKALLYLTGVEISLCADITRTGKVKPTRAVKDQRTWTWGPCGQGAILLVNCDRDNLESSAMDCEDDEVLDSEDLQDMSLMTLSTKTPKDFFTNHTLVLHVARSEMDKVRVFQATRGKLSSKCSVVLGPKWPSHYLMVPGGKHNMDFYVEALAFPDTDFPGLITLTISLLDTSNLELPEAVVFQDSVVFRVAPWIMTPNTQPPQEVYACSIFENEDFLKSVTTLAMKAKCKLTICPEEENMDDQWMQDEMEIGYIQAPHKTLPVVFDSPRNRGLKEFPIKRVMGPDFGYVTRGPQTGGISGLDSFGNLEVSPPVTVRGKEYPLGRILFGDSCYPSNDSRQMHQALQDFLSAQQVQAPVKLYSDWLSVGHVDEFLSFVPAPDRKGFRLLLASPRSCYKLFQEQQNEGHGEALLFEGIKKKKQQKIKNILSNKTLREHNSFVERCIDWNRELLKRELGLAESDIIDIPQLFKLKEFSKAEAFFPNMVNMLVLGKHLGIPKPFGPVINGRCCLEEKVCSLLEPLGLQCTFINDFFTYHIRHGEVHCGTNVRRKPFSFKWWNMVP
TCR CD3 inh: inhibitors of human TCR-CD3 interaction, primary screen, biochemical, fluorescence, TAMRA-labeled TCR probe | AID 651800, 2012 | T-cell receptor (TCR) | inhibition, % at 9.4 µM | hit rate 0.37% among 360,000; in the data active means inhibition above about 19%;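 further: recombinant mutant TCR 2C K166C tagged with TAMRA read by polarization; 0% = receptor in buffer alone and 100% = receptor with positive control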
mABHD4 FP: ABHD4 inhibitors, primary screen, biochemical, fluorescence polarization, mouse; hit rate 0.54% among 370,000; AID 720543, 2013; inhibition, % at 8.92 µM; purified mABHD4, FP-Rh probe fluorescence polarization;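 active means inhibition exceeding the mean over every tested compound plus 3 SD, cut at about 30% in these data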;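 further: 0% = plate median of compound wells and 100% = S159A mutant with DMSO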
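Material: mouse ABHD4 enzyme, wild type; Benchmarks: S159A mutant high control, sample median low control; Buffer or medium: HEPES pH 7.0, NaCl, Pluronic buffer; Signal: fluorescence polarization; Read-out: percent inhibition of probe binding, normalized to plate controls; Timing: pre-incubation 45 min, probe exposure 60 min, at 25 °C; Dosing: 8.92 µM, single dose.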
SIAE inh: human SIAE inhibitors, primary screen, biochemical, fluorescence polarization, FP-Rh probe, 1536-well HTS | inhibition, % at 9.66 µM | SIAE FP-Rh probe binding | AID 1053197, 2014 | hit rate 0.69% among 370,000;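 active means inhibition above a cutoff: mean of compounds within the control limits plus 3 SD of those, cut at about 17% in these data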;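 further: 0% = plate median of compound wells and 100% = probe without SIAE protein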
HTRA1 inhibitor: HTRA1 serine protease inhibitors, primary screen, biochemical, fluorescence polarization, HTS. inhibition, % at 5.96 µM. recombinant HTRA1, FP-rhodamine activity-based probe. AID 504803, 2011. Q92743. hit rate 0.5% among 340,000; in the data active means inhibition above about 36%;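 further: 0% = enzyme with DMSO and 100% = wells lacking enzyme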
HTRA1 inh conf: HTRA1 protease inhibitors, retest, confirmation, biochemical, fluorescence polarization; shares compounds with HTRA1 inhibitor; recombinant HTRA1, FP-rhodamine activity-based probe; inhibition, % at 5.96 µM; hit rate 66% among 1,600;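 active means mean inhibition over three repeats above a set limit taken from the earlier primary screen, cut at about 37% in these data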;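 further: 0% = HTRA1 with DMSO and 100% = wells lacking HTRA1; inhibitors block probe binding so polarization drops and inhibition rises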
mABHD4 conf: ABHD4 inhibitors, retest, confirmation, biochemical, fluorescence polarization, mouse; shares compounds with mABHD4 FP; hit rate 55% among 1,800; purified mABHD4, FP-Rh probe fluorescence polarization; inhibition, % at 8.92 µM;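 active means mean inhibition across replicates above the hit cutoff set in the primary screen, cut at about 30% in these data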;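 further: 0% = wild-type ABHD4 with DMSO and 100% = catalytically dead S159A mutant with DMSO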
An asterisk follows results filed as active.

How did COC(=O)N(C)C[C@H]1OCc2cn(nn2)CCCC(=O)N([C@H](C)CO)C[C@@H]1C do in these assays?
TDP2 absorb: 0.7; TCR CD3 inh: 3.3; mABHD4 FP: 2.5; SIAE inh: -6.9

What do the screens show for `CC(C)Nc1ccc(Nc2ccnc3cc4ccccc4cc23)cc1`?
TDP2 absorb: 1.9; PAD4 FP inh: -2.6; TCR CD3 inh: -1.5; mABHD4 FP: 31.2*; SIAE inh: 8.2; HTRA1 inhibitor: 38.7*; HTRA1 inh conf: 45.9*; mABHD4 conf: 54.5*

Results for CN(Cc1ccccc1)C(=O)COC(=O)C12CC3CC(CC(Br)(C3)C1)C2 ?
TDP2 absorb: -0.9; PAD4 FP inh: -5.1; TCR CD3 inh: 0.3; mABHD4 FP: -5.7; SIAE inh: -4.3; HTRA1 inhibitor: -14.6

How did Oc1c(N=Nc2ccccn2)ccc2ccccc12 do in these assays?
TDP2 absorb: -0.9; PAD4 FP inh: -12.1; TCR CD3 inh: 6.8; mABHD4 FP: 34.9*; SIAE inh: 4.6; HTRA1 inhibitor: 51.3*; HTRA1 inh conf: 37.6*; mABHD4 conf: 24.8

Results for Fc1ccccc1-c1cc2ncccc2cn1 ?
TDP2 absorb: -10.3; PAD4 FP inh: -1.6; TCR CD3 inh: -0.9; mABHD4 FP: 3.5; SIAE inh: -1.1; HTRA1 inhibitor: 4.6

Results for O=C(CCCSc1ccc(Cl)cc1)Nc1cc(S(=O)(=O)N2CCOCC2)ccc1O ?
TDP2 absorb: 5.0; PAD4 FP inh: 0.9; TCR CD3 inh: -3.4; mABHD4 FP: 10.3; SIAE inh: -8.3; HTRA1 inhibitor: -5.5

What do the screens show for `O=C(O)c1ccc(/C=N/NC(=O)c2cc3ccccc3cc2O)cc1`?
TDP2 absorb: 2.2; PAD4 FP inh: -2.5; TCR CD3 inh: 0.5; mABHD4 FP: 31.4*; SIAE inh: 12.8; HTRA1 inhibitor: 42.4*; HTRA1 inh conf: 15.6; mABHD4 conf: -6.3

What do the screens show for `Cc1ccc(C)c(/C=C/C(=O)c2ccccc(=O)c2O)c1`?
TDP2 absorb: 0.4; PAD4 FP inh: -2.9; TCR CD3 inh: 11.0; mABHD4 FP: 37.9*; SIAE inh: 11.2; HTRA1 inhibitor: 54.2*; HTRA1 inh conf: 59.1*; mABHD4 conf: 24.5

What do the screens show for `O=c1c(-c2ccc([N+](=O)[O-])cc2)coc2c(O)c(O)ccc12`?
TDP2 absorb: -10.4; PAD4 FP inh: 2.7; TCR CD3 inh: 16.0; mABHD4 FP: 42.2*; SIAE inh: -2.1; HTRA1 inhibitor: 66.1*; HTRA1 inh conf: 68.1*; mABHD4 conf: 22.1

What do the screens show for `Cc1[nH]c(N=Nc2ccccc2)nc1N=Nc1ccccc1`?
TDP2 absorb: -3.2; PAD4 FP inh: -0.4; TCR CD3 inh: 2.7; mABHD4 FP: 45.4*; SIAE inh: 2.0; HTRA1 inhibitor: 73.5*; HTRA1 inh conf: 74.5*; mABHD4 conf: 62.1*

How did CC1(C(=O)Nc2cccc3ncccc23)CCN1C(=O)Cc1ccc(-c2ccccc2)cc1 (centres undefined) do in these assays?
TDP2 absorb: -0.8; TCR CD3 inh: 11.6; mABHD4 FP: -13.0; SIAE inh: -6.9

What do the screens show for `COC(=O)[C@@H]1C[C@@]2(c3ccccc3)c3ccccc3N(S(=O)(=O)c3ccccc3)[C@H]2N1C(=O)CNC1CCCCC1`?
TDP2 absorb: -2.0; mABHD4 FP: 11.3; SIAE inh: 3.5

What do the screens show for `O=C(O)c1ccc(N=Nc2c(O)ccc3ncccc23)cc1`?
TDP2 absorb: 5.0; PAD4 FP inh: -7.8; TCR CD3 inh: -13.8; mABHD4 FP: 72.7*; SIAE inh: 0.5; HTRA1 inhibitor: 38.5*; HTRA1 inh conf: 28.7; mABHD4 conf: 79.9*
